# Hits are enriched below; roughly 12% of the tested compounds scored in any of these assays.
# CHOP inh: CHOP inhibition in unfolded protein response | CHO-K1 CHOP-promoter luciferase, tunicamycin-induced, 15-18 h | hit rate 3.8% among 220,000 | inhibition, % at 10 µM;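 active = compounds that reduced the stress-induced luciferase reporter signal by more than about 70% of percent inhibition, limit read from the data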
# Dynein transport: blocks dynein driven cargo transport along microtubules; hit rate 0.47% among 220,000; z-score, hits read low; AID 1381; 3617.4 mouse cells, GR-EGFP nuclear translocation imaging; test concentration mostly 20 µM; stimulated with dexamethasone, 1 µM; stronger effect = lower value;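 active = plate z-score of nuclear minus cytoplasmic receptor signal below a set negative limit, without overly bright fluorescence or cell loss, cut at about -3.5 in these data, passing the limit was not always enough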;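 note: z-score of nuclear minus cytoplasmic ring GR-EGFP intensity difference per well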
#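 Buffer or medium – tet-free medium with charcoal-stripped serum · Signal – automated 10x imaging of fixed Hoechst-stained cells · Also added – dexamethasone agonist, 1.0 µM final, for 30 min · Incubation – induction 48 h, compound 1 h, agonist 30 min · Read-out – GR-EGFP nuclear translocation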
# Autophagy HCS: autophagy modulation, high-content screen; MEF GFP-LC3 puncta imaging; test concentration mostly 10 µM; calls only at 10 µM (by protocol); hit rate 0.98% among 190,000;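 active = percentage of spot-positive cells more than 3 SD above its plate mean, without a fluorescence outlier flag or 80% toxicity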
# b-catenin transl: beta-catenin nuclear translocation modulation; HeLa beta-catenin nuclear translocation, immunofluorescence imaging; nuclear translocation activity, % at 5 µM; hit rate 0.3% among 190,000;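 active = nuclear translocation activity above 50% at 5 µM, with a well cell count of 50 or more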;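 note: per-cell ratio of nuclear to cytoplasmic median beta-catenin stain intensity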
#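 Test system: human HeLa cells, native beta-catenin. Compound dosing: 5 µM primary single dose, 0.1% DMSO, 0.02–20 µM confirmation series. Incubation: compound exposure 24 h at 37°C. Detection: beta-catenin immunostaining with DAPI counterstain, 20x imaging, 6 fields/well. Read-out basis: Nuclear/cytoplasmic beta-catenin signal ratio, % activation.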
# Lmaj promast: reduces viability of Leishmania major promastigotes; resazurin fluorescence viability; inhibition, % at 10 µM; hit rate 9% among 200,000; AID 1063; in the data active = inhibition above about 50%;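 note: promastigotes grown with compound for 44 hours at 28 °C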
# MT stabilizer: stabilizes microtubules in HeLa cells; AID 2205; hit rate 0.83% among 200,000; HeLa tubulin immunostaining HCS, 24 h; share of cells brighter than vehicle mean+2SD; % tubulin-high responders, % at 10 µM;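 active = plate Z-score above 3 for both tubulin-high and condensed-nucleus cell shares, with cell loss under 80%, at 10 µM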;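 note: anti alpha tubulin signal scored within the nucleus-defined area of each cell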
# A number is an active result; 0 = inactive; - = not tested or not shown; + = active, no number.
SMILES,CHOP inh,Dynein transport,Autophagy HCS,b-catenin transl,Lmaj promast,MT stabilizer
COc1cc(C(C[N+](=O)[O-])c2c(C)[nH]c3ccccc23)ccc1O (centres undefined),0,0,+,0,0,0
COc1ccccc1C1C(C(C)=O)=C(C)N=c2s/c(=C\c3cc(OC)c(OC)c(OC)c3)c(=O)n21 (centres undefined),0,0,0,0,54.9,0
Cc1cc(C)cc(C(=O)NC(=S)Nc2ccc(Cc3ccncc3)cc2)c1,0,0,0,0,0,12
CC(C)NC(=O)CN1CCC(O)(c2ccccc2)CC1,0,0,0,0,0,0
CCOC(=O)C1(CCOC)CCN(Cc2ccncc2)CC1,0,0,0,0,0,0
CCOC(=O)C1(Cc2ccc(Cl)cc2)CCN(Cc2ccon2)CC1,0,0,0,0,95.0,0
CCC(C)c1ccccc1NC(=O)COC(=O)c1ccc(N2CCCC2)c([N+](=O)[O-])c1 (centres undefined),0,0,0,0,0,0
CCN1C(=O)/C(=C2/C(=O)N3c4c(cc(OC(C)=O)cc42)C(C)=CC3(C)C)SC1=S,0,0,0,0,78,0
Cc1ccc(OCc2ccc(C(=O)NCc3cccnc3)cc2)cc1C,0,0,0,0,0,0
Cc1cccc(Nc2nc(N)c([N+](=O)[O-])c(NCCO)n2)c1,0,0,-,0,-,-
Cc1ccc(-c2nc(N)sc2-c2ccccc2)cc1C,86.7,0,0,0,0,0
Cc1cc(C)n(-c2ccc(C(=O)OCC(=O)Nc3ccc(S(=O)(=O)N4CCCCC4)cc3)cc2)n1,0,0,0,-,84,0
CC(C)Oc1cccc(C(=O)C2CCCN(S(C)(=O)=O)C2)c1 (centres undefined),0,0,0,0,0,0
CC(=O)Nc1ccc(NC(=O)Cn2c(=O)n(-c3ccc(F)cc3)c(=O)c3oc4ccccc4c32)cc1,0,0,0,0,0,0
Cc1cc(C)nc(/N=C(\N)Nc2ccc(F)c([N+](=O)[O-])c2)n1,0,0,0,-,0,0
O=C(N/N=C/c1cccc(Oc2ccccc2)c1)c1ccccc1Br,84.1,0,0,0,95.5,26.6
Cc1cc(N/N=C/c2cccc(Cl)c2)nc(-n2nc(C)cc2C)n1,0,0,-,0,-,-
CN1C(=O)NC(c2ccccc2)(C(F)(F)F)S/C1=C(/C#N)c1nnc(N2CCOCC2)n1-c1ccccc1 (centres undefined),0,0,0,0,0,0
COc1ccc(N2CCN(C(=O)CCc3ccc(S(=O)(=O)NC(C)C)cc3)CC2)cc1,0,0,0,0,0,0
COc1ccc(-c2noc(CSc3nnc(Cc4ccccc4)n3-c3ccc(Cl)cc3)n2)cc1,0,0,0,-,0,0
CN1CCN(C(=S)c2ccc([N+](=O)[O-])cc2)CC1,0,0,0,0,66,0
Cc1ccc(-c2nnc(SCC(=O)N3CCOCC3)nc2-c2ccc(C)cc2)cc1,0,0,0,0,98.5,0
CCCOc1ccccc1N/C(N)=N/c1nc(C)cc(C)n1,0,0,0,0,90.0,0
CCOC(=O)c1cnc2ccc(OC)cc2c1NCCc1ccc(OC)c(OC)c1,0,0,0,0,64.5,0
CN(C)C(=O)COC(=O)c1ccc(S(=O)(=O)NCc2ccco2)cc1,0,0,-,0,-,-
SMILES,CHOP inh,Dynein transport,Autophagy HCS,b-catenin transl,Lmaj promast,MT stabilizer
COC(C[C@H]1O[C@H]1[C@@H](O)[C@@H](C)OCc1ccccc1)OC,0,0,-,0,-,-
Cc1cccn2c(CNC3CCCc4ccccc43)c(C(=O)N3CCCCC3)nc12 (centres undefined),0,0,0,0,0,0
O=C(Nc1cccc(-c2nc3cccnc3s2)c1)c1ccc(Cl)nc1,81,0,-,0,-,-
CCc1ccc(NC(=O)COC(=O)c2ccc(Cl)c(S(=O)(=O)N3CCCCCC3)c2)cc1,0,0,0,0,63,0
COc1ccccc1NC(=O)Cn1c(=O)n(-c2ccccc2)c(=O)c2oc3ccccc3c21,81.0,0,0,0,0,0
CCOC(=O)C(=Cc1ccc(Br)cc1)C(=O)OCC,105,0,-,0,-,-
CCC(C)C1C(C#N)=C(N)Oc2n[nH]c(C)c21 (centres undefined),0,0,0,0,67,0
COc1ccc(C(OC(=O)c2ccco2)C(=O)NC(C)(C)C)cc1 (centres undefined),0,0,0,0,0,0
O=[N+]([O-])c1ccc(-c2ccc(/C=N/Nc3nc(N4CCCC4)nc(N4CCCC4)n3)o2)cc1,0,0,+,0,0,35
CC(C)NC(=O)CSCc1c(F)cccc1Cl,0,0,0,0,0,0
CCOC(=O)C1CCN(C(=O)c2cc3cc(Br)ccc3oc2=O)CC1,0,0,0,0,0,0
O=[N+]([O-])c1cc(CSC2=NCCN2)ccc1O,0,0,-,0,-,-
CCOC(=O)C1(Cc2cccc(OC)c2)CCCN(Cc2nccn2CC)C1 (centres undefined),0,0,0,0,0,0
Cc1sc2ncnc(NCc3cccnc3)c2c1C,0,0,0,0,0,0
C=CCNC(=O)CSc1nnc(-c2ccccc2Br)n1-c1cccc(C(F)(F)F)c1,0,0,0,0,79,0
O=C(Nc1ccc2ccccc2c1)c1onc2c1CCCC2,0,0,0,0,0,0
CNS(=O)(=O)c1ccc(N=Cc2c(C)[nH]n(-c3ccc(C)cc3C)c2=O)cc1,0,0,0,0,0,0
CCOC(=O)C1(S(=O)(=O)c2ccc(Cl)cc2)CCN(Cc2ccc(C)cc2)CC1,74.3,0,0,-,0,0
CC(Oc1ccccc1)C(=O)Nc1nnc(C2CCCCC2)s1 (centres undefined),0,0,0,0,0,0
Cc1cc(OC(C)C)c2c(-c3ccccc3)cc(=O)oc2c1,79,0,0,0,0,0
CN(C)S(=O)(=O)c1ccc(Cl)c(C(=O)Nc2ccccc2[N+](=O)[O-])c1,0,0,0,0,60.8,0
CCN(CC)c1ccc2cc(NC(=O)CCC(=O)O)c(=O)oc2c1,88,0,0,-,0,0
CCO[C@@H]1OC(C(=O)NCc2ccccc2)=C[C@H](C2CC2)[C@H]1CCCO,0,0,0,0,0,0
O=C1N(Nc2ccccc2)C(c2ccc(Br)cc2)C12CCCC2 (centres undefined),94,0,0,0,0,0

# Screening results from PubChem.
